Screens from PubChem.
OXTR agonist: human OXTR agonism. P30559. CHO-OTR cells, Fluo-8 calcium fluorescence; normalized: DMSO 0%, oxytocin 100%. activation, % at 3 µM. hit rate 0.32% among 320,000. AID 2435;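 active means activation above the mean of all tested compounds plus 3 SD, cutoff set per screening run, cut at about 20% in these data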;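 further: peak over basal fluorescence ratio from a 100 s FLIPR kinetic read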
Target sequence (P30559 whole entry, looked up): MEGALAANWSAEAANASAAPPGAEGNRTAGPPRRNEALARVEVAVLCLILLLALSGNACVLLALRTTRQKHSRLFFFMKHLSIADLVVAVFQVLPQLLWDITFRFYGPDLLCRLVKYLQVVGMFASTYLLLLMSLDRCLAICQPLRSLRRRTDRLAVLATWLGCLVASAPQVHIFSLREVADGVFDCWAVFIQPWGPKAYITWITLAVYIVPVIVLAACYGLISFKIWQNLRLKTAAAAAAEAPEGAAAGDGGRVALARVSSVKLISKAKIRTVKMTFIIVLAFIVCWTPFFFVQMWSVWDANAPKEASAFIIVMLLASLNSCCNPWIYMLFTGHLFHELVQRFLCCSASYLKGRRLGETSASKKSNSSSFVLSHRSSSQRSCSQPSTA
TAAR1 agonist: agonists of human TAAR1; CHO RD-HGA16 TAAR1, Fluo-8 calcium fluorescence; vehicle wells 0%, saturating PEA agonist 100%; activation, % at 3 µM; hit rate 0.99% among 360,000;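 active means activation above the mean activation of all test compounds in the run plus 3 SD, cut at about 38% in these data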
Target sequence (Q96RJ0 whole entry, looked up): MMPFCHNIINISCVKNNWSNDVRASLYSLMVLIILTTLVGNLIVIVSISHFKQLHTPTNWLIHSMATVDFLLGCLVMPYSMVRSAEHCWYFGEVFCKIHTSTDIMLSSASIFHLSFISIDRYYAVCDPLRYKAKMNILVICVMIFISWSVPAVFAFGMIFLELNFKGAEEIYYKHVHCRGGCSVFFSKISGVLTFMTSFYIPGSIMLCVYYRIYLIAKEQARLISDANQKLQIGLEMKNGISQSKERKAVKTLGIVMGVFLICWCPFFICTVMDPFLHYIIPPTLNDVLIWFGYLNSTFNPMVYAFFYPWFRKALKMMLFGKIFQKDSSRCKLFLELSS
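Test system: RD-HGA16 (CHO) cells co-expressing Gα16 and hTAAR1 | Doses: Single dose, 3 µM | Schedule: 17-24 h seeding, 75 min 37 °C dye, 30 min RT | Evaluation: % activation from peak over basal fluorescence ratio, DMSO-to-PEA scaled | Technique: Kinetic Fluo-8 calcium fluorescence | Benchmarks: Low control DMSO, high control PEA (EC100)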
TAAR1 antagonist: human TAAR1 antagonism; Q96RJ0; hit rate 1.5% among 360,000; inhibition, % at 3 µM; AID 624466; CHO RD-HGA16 TAAR1, Fluo-8 calcium fluorescence, antagonist;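 active means inhibition above a per-plate cutoff, the mean inhibition of test compounds on that plate plus 3 SD, cut at about 49% in these data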
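Test system: hTAAR1-expressing CHO RD-HGA16 cells, Gα16-coupled; Probe or stimulus: EC80 β-phenethylamine stimulus; Compound dosing: single nominal final test compound concentration of 3 µM; Timing: 140 s kinetic read after compound, 140 s after agonist; Signal: Fluo-8 calcium-sensitive fluorescence; Measure: % inhibition of agonist calcium response; Controls: DMSO and EC80 PEA controls.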
OXTR potentiate: human OXTR potentiation | P30559 | CHO-OTR cells, Fluo-8 calcium fluorescence, potentiator mode; 0% = oxytocin EC15, 100% = EC100 | activation, % at 3 µM | hit rate 0.061% among 320,000;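 active means activation above that plate's cutoff, the mean activation of tested compounds plus 3 SD, cut at about 6.6% in these data, passing the limit was not always enough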
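Assay system: CHO cell line stably expressing human OTR. Reagent: EC15 oxytocin agonist. Dosing: single dose, 3.0 µM nominal final compound concentration. Timing: compound 6 min at room temperature before oxytocin, 100 s read. Signal: kinetic Fluo-8 calcium fluorescence. Controls: oxytocin EC15 low and EC100 high.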
V1aR counter: V1a receptor agonism, counter-screen for OXTR agonists. P37288. CHO-V1R cells, Fluo-8 calcium fluorescence, agonist mode; 0% DMSO, 100% 3 nM vasopressin. activation, % at 3 µM. hit rate 0.25% among 320,000;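 active means activation above the mean activation of all tested compounds plus 3 SD, per screening run, cut at about 20% in these data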;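 further: signal is peak over basal fluorescence ratio across a 100 second FLIPR read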
TAAR1 nonsel count: nonselective antagonist in TAAR1 antagonist counter-screen. inhibition, % at 3 µM. hit rate 77% among 2,400. shares compounds with TAAR1 antagonist. counterscreen cell line, calcium fluorescence, antagonist mode; in the data active means inhibition above about 22%;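 further: CHO-Ga16 host cells stimulated with ATP at an EC80 level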
TAAR1 ant conf: confirmation of human TAAR1 antagonists; shares compounds with TAAR1 antagonist; hit rate 40% among 2,400; inhibition, % at 3 µM; TAAR1-expressing cells, fluorescence antagonist read-out; in the data active means inhibition above about 49%;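 further: CHO-Ga16 host cells challenged with agonist PEA near its EC80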
Ga16 ag counter: counter-screen for TAAR1 antagonists: nonselective Ga16 agonists | activation, % at 3 µM | hit rate 18% among 2,400 | Ga16-expressing cells, calcium fluorescence, agonist counterscreen | shares compounds with TAAR1 antagonist; in the data active means activation above about 12%
TAAR1 ag counter: activates human TAAR1 in antagonist counter-screen; shares compounds with TAAR1 antagonist; hit rate 2% among 2,400; hTAAR1 cell line, fluorescence activation, agonist mode; AID 651955; activation, % at 3 µM; in the data active means activation above about 37%;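 further: CHO cells stably expressing TAAR1 with calcium dye readout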
Large screens that a line does not name were inactive (follow-up assays come after a bar, where shown). Sampled rows, rich in hits. Any-hit rate of the full collection: about 2.3%.

CCOC(=O)C1=C(COC(=O)/C=C/c2cccc(OC)c2OC)NC(=O)NC1C (configuration not stated)	TAAR1 antagonist 73 | TAAR1 nonsel count 25 | TAAR1 ant conf 52 | Ga16 ag counter 12 | TAAR1 ag counter inactive
CC(C)C[C@@H]1NC(=O)[C@@H]2CSCCS(=O)(=O)N2C1=O	none (no result: OXTR agonist, OXTR potentiate, V1aR counter)
CCN(c1ccc(OCC(=O)OCC(=O)c2c(N)n(C)c(=O)n(C)c2=O)cc1)S(=O)(=O)c1ccccc1	none
C[C@@H]1CN([C@H](C)CO)C(=O)c2cc(Br)cnc2O[C@H]1CN(C)C(=O)c1ccc(F)cc1	none (no result: OXTR agonist, OXTR potentiate, V1aR counter)
Cc1ccc(-c2cc(C(=O)N3CCN(c4ccccc4O)CC3)c3ccccc3n2)cc1	TAAR1 antagonist 62 | TAAR1 nonsel count 36 | TAAR1 ant conf inactive | Ga16 ag counter inactive | TAAR1 ag counter inactive
Cc1cccc(N2CCN(C(=O)c3nn(C)c4c3CS(=O)(=O)c3ccccc3-4)CC2C)c1 (configuration not stated)	TAAR1 antagonist 53 | TAAR1 nonsel count 31 | TAAR1 ant conf inactive | Ga16 ag counter inactive | TAAR1 ag counter inactive
COc1cc2c(c3c1c(=O)c1cccc(F)c1n3C)C=CC(C)(C)O2	none (no result: OXTR agonist, OXTR potentiate, V1aR counter)
O=C(CSc1c(Cl)cccc1Cl)N1CCC(c2nc3ccccc3s2)CC1	TAAR1 antagonist 59 | TAAR1 nonsel count 44 | TAAR1 ant conf 50 | Ga16 ag counter 12 | TAAR1 ag counter inactive
CCCCCCCCN1C(=O)[C@@H](CC(=O)NCCCCc2ccccc2)C[C@@]2(C(=O)OC)C1=C[C@H](C(C)(C)C)O[C@@H]2C	none (no result: OXTR agonist, OXTR potentiate, V1aR counter)
COc1ccc(C(=O)Nc2ccc(N3CCOCC3)cc2)cc1S(=O)(=O)N1CCOCC1	none (no result: OXTR agonist, OXTR potentiate, V1aR counter)
COC(=O)C(Nc1ccccc1Cl)(c1cc(C)c(O)c(C)c1)C(F)(F)F (configuration not stated)	TAAR1 antagonist 83 | TAAR1 nonsel count inactive | TAAR1 ant conf inactive | Ga16 ag counter inactive | TAAR1 ag counter inactive
CC(C)[C@H](NS(=O)(=O)c1ccc2c(c1)OCCO2)C(=O)OCC(=O)Nc1ccccc1Cl	none
COc1ccc(C(=O)NCC(=O)OCC(=O)c2c[nH]c3ccccc23)cc1	none (no result: OXTR agonist, OXTR potentiate, V1aR counter)
O=C(CNC(=O)c1sc2ccccc2c1Cl)NCc1cccc(C(F)(F)F)c1	none
Cc1cccc(C(=O)Oc2ccc(/C=N/NC(=O)c3ccccc3O)cc2)c1	TAAR1 antagonist 68 | TAAR1 nonsel count 49 | TAAR1 ant conf 58 | Ga16 ag counter inactive | TAAR1 ag counter inactive
CCCCNc1cccc2c1S(=O)(=O)N[C@H](CC(C)C)CO2	none (no result: OXTR agonist, OXTR potentiate, V1aR counter)
COc1ccc(C(=O)NCCc2c[nH]c3ccccc23)cc1[N+](=O)[O-]	TAAR1 antagonist 63.1 | TAAR1 nonsel count 27.1 | TAAR1 ant conf inactive | Ga16 ag counter inactive | TAAR1 ag counter inactive
COc1ccccc1CCn1cnc(Cc2cccc(F)c2)c1C(C)C	none (no result: OXTR agonist, OXTR potentiate, V1aR counter)
CC(C)(CN1CCN(Cc2ccccc2)CC1)NS(=O)(=O)c1ccc(Cl)cc1	none
COc1ccc(-c2cc(C(=O)N3CCN(c4ccccc4)CC3)c3ccccc3n2)cc1	none
COc1ccc2nc(C)cc(SCC(=O)NNC(=O)COc3cccc4ccccc34)c2c1	TAAR1 antagonist 71 | TAAR1 nonsel count 46 | TAAR1 ant conf 56 | Ga16 ag counter inactive | TAAR1 ag counter inactive
COc1cc(-c2cc(C(=O)Nc3ccncc3)c3ccccc3n2)cc(OC)c1OC	TAAR1 antagonist 61 | TAAR1 nonsel count 28 | TAAR1 ant conf inactive | Ga16 ag counter inactive | TAAR1 ag counter inactive
Cc1cc2cc(CCNC(=O)C(=O)c3c[nH]c4ccccc34)c(=O)[nH]c2cc1C	TAAR1 antagonist 65 | TAAR1 nonsel count 30 | TAAR1 ant conf inactive | Ga16 ag counter inactive | TAAR1 ag counter inactive
CCN1C(=O)c2cccc3c(S(=O)(=O)N(C(=O)c4ccncc4)c4ccc(OC)cc4)ccc1c23	TAAR1 antagonist 66 | TAAR1 nonsel count 31 | TAAR1 ant conf inactive | Ga16 ag counter inactive | TAAR1 ag counter inactive
c1ccc(-c2nc3ccccc3nc2-c2ccc(CN3CCC(c4nc5ccccc5[nH]4)CC3)cc2)cc1	TAAR1 antagonist 53 (no result: OXTR agonist, OXTR potentiate, V1aR counter) | TAAR1 nonsel count 34 | TAAR1 ant conf inactive | Ga16 ag counter 16 | TAAR1 ag counter inactive
COc1ccc(C(=O)Nc2ccc(-c3cn4ccsc4n3)cc2)cc1S(=O)(=O)N1CCOCC1	TAAR1 antagonist 62 | TAAR1 nonsel count 25 | TAAR1 ant conf 49 | Ga16 ag counter inactive | TAAR1 ag counter inactive
Cn1cccc1CC(=O)NNC(=S)NC(=O)c1ccc(F)cc1	none
O=C(CNC(=O)c1ccc(Br)o1)Nc1cccc(-c2cnc3ccccc3n2)c1	TAAR1 antagonist 64 | TAAR1 nonsel count 33 | TAAR1 ant conf 52 | Ga16 ag counter 12 | TAAR1 ag counter inactive
COC(=O)c1c(-c2ccc(F)cc2)csc1NC(=O)c1ccco1	TAAR1 antagonist 57.7 | TAAR1 nonsel count inactive | TAAR1 ant conf inactive | Ga16 ag counter inactive | TAAR1 ag counter inactive
O=C(Nc1cccc(NC(=O)c2ccc(-c3ccc(Br)cc3)o2)c1)c1ccco1	TAAR1 antagonist 69 | TAAR1 nonsel count 33 | TAAR1 ant conf 50 | Ga16 ag counter inactive | TAAR1 ag counter inactive
O=C(CCSCc1cccc(F)c1)NCCc1ccccc1	TAAR1 antagonist 56 | TAAR1 nonsel count inactive | TAAR1 ant conf 69 | Ga16 ag counter inactive | TAAR1 ag counter inactive
CCOc1ccc(/C=C2\SC(=O)N(CCNC(=O)C3COc4ccccc4O3)C2=O)cc1OC (configuration not stated)	TAAR1 antagonist 78 | TAAR1 nonsel count 35 | TAAR1 ant conf inactive | Ga16 ag counter inactive | TAAR1 ag counter inactive
O=C(N/N=C/c1cn(-c2cccs2)nc1-c1ccccc1)c1ccccc1O	TAAR1 antagonist 75 | TAAR1 nonsel count 55 | TAAR1 ant conf 60 | Ga16 ag counter 13 | TAAR1 ag counter inactive
CCN1C(=O)c2cccc3c(S(=O)(=O)N(C(=O)c4cccnc4)c4ccc(OC)cc4)ccc1c23	TAAR1 antagonist 67 | TAAR1 nonsel count 31 | TAAR1 ant conf 54 | Ga16 ag counter inactive | TAAR1 ag counter inactive
COc1ccc(CC(=O)NCC2CCN(C(=O)C(=O)c3cc4ccccc4o3)CC2)cc1	none (no result: OXTR agonist, OXTR potentiate, V1aR counter)
COC(=O)c1cc2c(C)cc3ccc(C)cn3c-2c1C(=O)OC	none
